Holding throughout (experiment): Plaque inhibition test in fcwf-4 cells
Test [1] concerns type I FIPV strain KU-2. The test is classed as cell-based, feline infectious peritonitis virus. Conditions: for Plaque reduction by serial dilutions of peptides: peptide 160, 80 and 40 μM, triplicate. The procedure, abridged: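 Strain KU-2 plaque assay in fcwf-4 cells. Peptide from a 10 mM DMSO stock was diluted to 100 μM, or to 160, 80 and 40 μM, in medium with 2% FCS and 25 μg/mL DEAE-dextran, with 30 min RT pretreatment; 1% DMSO was the solvent control. Without washing, 10 μL of 8000 pfu/mL virus added, 30 min at 37 °C. Wash, carboxymethyl cellulose overlay, 2 days at 37 °C, crystal violet. % plaque inhibition against virus-alone wells.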

In test [2] the test system is type I FIPV strain Black. It counts as cell-based, feline infectious peritonitis virus. Conditions: peptide 100 μM. The procedure, abridged: (§1)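 Peptide (10 mM DMSO stock) diluted to 100 μM in medium with 2% FCS and 25 μg/mL DEAE-dextran, then applied to fcwf-4 cells for 30 min at RT. Same-fold DMSO (1%) served as solvent control. Without washing, 10 μL of 8000 pfu/mL virus added for 30 min at 37 °C. Cells washed, overlaid with 2% FCS/1.5% carboxymethyl cellulose for 2 days at 37 °C, formalin-fixed and crystal violet-stained. % plaque inhibition calculated against virus-alone wells.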

Test [3] concerns type II FIPV strain 79-1146. It counts as cell-based, feline infectious peritonitis virus. Particulars: peptide 100 μM. The procedure, abridged:
as §1

The test system of test [4] is FCV strain F4. It counts as cell-based, feline calicivirus. Conditions: peptide 100 μM, fcwf-4 cells 30 min RT, triplicate. The procedure, abridged:
as §1

Test [5] has as its system type I FIPV strain UCD-1. The test is classed as cell-based, feline infectious peritonitis virus. Particulars: peptide 100 μM. The procedure, abridged:
as §1

The subject of test [6] is FHV strain C7301. The test is classed as cell-based, feline herpesvirus. Particulars: peptide 100 μM, fcwf-4 cells 30 min RT, triplicate. An outline of the steps: as §1
The mark [7] stands for this setting: fcwf-4 cells 30 min RT, vs 1% DMSO, triplicate.

LFYKYTSLQGLYTYSNLVEL [I-S1-22]: in test [1], the “Plaque reduction by serial dilutions of peptides” value (“Plaque reduction” below) is reported as “dose-dependent”.
Take VNFSISSVEEYGFWTIAYTN [I-S1-8]: in test [1], the “Plaque reduction” value was “dose-dependent”.
As to YHWMNVTLHVVLNDTEKKYD [I-S1-16], in test [2] (fcwf-4 cells), the “Plaque inhibition, type I FIPV strain Black” value was not below 50%. Further, the “Inhibition of infection by type I FIPV strain Black” value in test [2] (setting [7]) is on record as “significantly inhibited”. In addition, in test [3] (fcwf-4 cells), the “Plaque inhibition, type II FIPV strain 79-1146” value was “less than 50%”. Further, the “Inhibition of infection by type II FIPV strain 79-1146” value in test [3] (setting [7]) is on record as “significantly inhibited”. Besides, in test [4], the “Inhibitory effect on infection by FCV strain F4” value is “no inhibitory effects”. For the same sequence, the “Plaque inhibition, type I FIPV strain KU-2” value in test [1] (peptide 100 μM) is reported as not below 50%. For the same sequence, in test [1], the “Plaque reduction” value is recorded as “dose-dependent”. Moreover, the “Plaque inhibition, type I FIPV strain UCD-1” value in test [5] (fcwf-4 cells) is given as not below 50%. The “Inhibition of infection by type I FIPV strain UCD-1” value in test [5] (setting [7]) is on record as “significantly inhibited”. Moreover, the “Inhibitory effect on infection by FHV strain C7301” value in test [6] was “no inhibitory effects”.
YTDVMVDVNGTAITRLFYCD [I-S1-10]: the “Plaque reduction” value in test [1] is “dose-dependent”.

(Values after article PMC7114445 (Virus Research, 2015).)
